The source made the active and inactive calls.
Legend:
Type in all cases: functional, cell-based
MDA-MB-435 = experiment: Cytotoxicity against human MDA-MB-435 cells at 5 ug/ml after 72 hrs by MTT assay
In short: (§1)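 Cells kept in log-phase growth in RPMI-1640 with 2 mM glutamine, 10% fetal calf serum, streptomycin and 100 U/ml penicillin at 37 °C, 5% CO₂. Single concentration of 5 µg/ml applied for 72 h. Growth read by MTT, reported as percent growth inhibition relative to untreated cells. Data from three to four experiments.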

HL-60 = experiment: Cytotoxicity against human HL60 cells at 5 ug/ml after 72 hrs by MTT assay; in short: as §1
SF-295 = experiment: Cytotoxicity against human SF295 cells at 5 ug/ml after 72 hrs by MTT assay; in short: as §1
HCT-8 = experiment: Cytotoxicity against human HCT8 cells at 5 ug/ml after 72 hrs by MTT assay; in short: as §1

Measured: Activity

CCCCCCCCCCC(N)C(=O)OC (stereo not drawn)
active: MDA-MB-435 | HL-60 | SF-295 | HCT-8

CCCCCCCCC(N)C(=O)OC (stereo not drawn)
active: MDA-MB-435 | HL-60 | SF-295 | HCT-8

— ChEMBL document CHEMBL1275359, “Pro-apoptotic activity of lipidic α-amino acids isolated from Protopalythoa variabilis” (Bioorg Med Chem, 2010)
